Columns and labels:
Plasmodium falciparum [1] = experiment: ST_JUDE: Cytotoxicity against Plasmodium falciparum D10 transfected with yeast DHOD; format: functional, organism-based
Plasmodium falciparum [2] = experiment: ST_JUDE: Cytotoxicity against Plasmodium falciparum 3D7; format: functional, organism-based
In short: (§1)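 Asexual P. falciparum grown in human erythrocytes, exposed to compounds for 72 h, and growth read as the DNA quantity in treated versus control cultures. Dose-response run at 12 concentrations from 10 μM to 5 nM.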

[3] = ST_JUDE: Cytotoxicity using luciferase to measure ATP as an indicator of the viability of human Burkitt''s lymphoma lymphoblast cells (Raji); format: toxicity, cell-based
Leishmania major = experiment: ST_JUDE: Cytotoxicity using Alamar Blue to measure viability of Leishmania major; format: functional, organism-based
In short: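 L. major promastigotes; drug susceptibility read with Alamar Blue.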

Toxoplasma gondii = experiment: ST_JUDE: Growth inhibition of to Toxoplasma gondii, in human U-2OS cells, as measured by luciferase.; format: functional, organism-based; details: RH, U2OS
In short: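 T. gondii parasites engineered to express luciferase; drug sensitivity read by luminescence.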

Plasmodium falciparum [4] = experiment: ST_JUDE: Cytotoxicity against Plasmodium falciparum K1; format: functional, organism-based; in short: as §1
Plasmodium falciparum [5] = experiment: ST_JUDE: Plasmodium falciparum 3D7 EC50 (uM) as measured by SYBR green dye; format: functional, organism-based
Plasmodium falciparum [6] = experiment: ST_JUDE: Cytotoxicity against Plasmodium falciparum SB-A6; format: functional, organism-based
Plasmodium falciparum [7] = experiment: ST_JUDE: Cytotoxicity against Plasmodium falciparum V1/S; format: functional, organism-based
Plasmodium falciparum [8] = experiment: ST_JUDE: Cytotoxicity against Plasmodium falciparum W2; format: functional, organism-based
Plasmodium falciparum [9] = experiment: ST_JUDE: Plasmodium falciparum K1 EC50 (uM) as measured by SYBR green dye; format: functional, organism-based
[10] = ST_JUDE: Cytotoxicity using luciferase to measure ATP as an indicator of the viability of human epithelial embryonic kidney cells (HEK293); format: toxicity, cell-based
Plasmodium falciparum [11] = experiment: ST_JUDE: Cytotoxicity against Plasmodium falciparum Dd2; format: functional, organism-based
[12] = ST_JUDE: Cytotoxicity using luciferase to measure ATP as an indicator of the viability of human epithelial hepatocellular carcinoma cells (HepG2); format: toxicity, cell-based
[13] = ST_JUDE: Cytotoxicity using luciferase to measure ATP as an indicator of the viability of human foreskin fibroblast cells (BJ); format: toxicity, cell-based
Trypanosoma brucei = experiment: ST_JUDE: Cytotoxicity using luciferase to measure ATP as an indicator of the viability of Trypanosoma brucei; format: functional, organism-based

c1ccc(CCNc2ccnc3cc4ccccc4cc23)cc1
EC50 (Plasmodium falciparum [1]): 1 µM
EC50 (Plasmodium falciparum [2]): 0.267 µM
EC50 [3]: 9.53 µM
EC50 (Leishmania major): > 13.3 µM
EC50 (Toxoplasma gondii): > 17 µM
EC50 (Plasmodium falciparum [4]): 0.671 µM
EC50 (Plasmodium falciparum [5]): 0.121 µM
EC50 (Plasmodium falciparum [6]): 0.171 µM
EC50 (Plasmodium falciparum [7]): 0.833 µM
EC50 (Plasmodium falciparum [8]): 0.674 µM
EC50 (Plasmodium falciparum [9]): 0.191 µM
EC50 [10]: 7.19 µM
EC50 (Plasmodium falciparum [11]): 0.15 µM
EC50 [12]: 1.32 µM
EC50 [13]: 6.62 µM
EC50 (Trypanosoma brucei): 2.88 µM

COc1ccccc1Cn1ccnc1SCC(=O)Nc1cc(C(F)(F)F)ccc1Cl
EC50 (Plasmodium falciparum [1]): > 10 µM
EC50 (Plasmodium falciparum [2]): 0.19 µM
EC50 [3]: > 39.1 µM
EC50 (Leishmania major): > 16.7 µM
EC50 (Toxoplasma gondii): > 21.4 µM
EC50 (Plasmodium falciparum [4]): 0.252 µM
EC50 (Plasmodium falciparum [5]): 0.119 µM
EC50 (Plasmodium falciparum [6]): > 10 µM
EC50 (Plasmodium falciparum [7]): 0.288 µM
EC50 (Plasmodium falciparum [8]): 2.67 µM
EC50 (Plasmodium falciparum [9]): 0.17 µM
EC50 [10]: > 39.1 µM
EC50 (Plasmodium falciparum [11]): 0.246 µM
EC50 [12]: > 39.1 µM
EC50 [13]: > 39.1 µM
EC50 (Trypanosoma brucei): 12.1 µM

CCc1nc2nc(C)cc(Nc3ccc(I)cc3)n2n1
EC50 (Plasmodium falciparum [1]): > 10.1 µM
EC50 (Plasmodium falciparum [2]): 0.347 µM
EC50 [3]: > 39.5 µM
EC50 (Leishmania major): > 16.9 µM
EC50 (Toxoplasma gondii): > 21.6 µM
EC50 (Plasmodium falciparum [4]): 0.641 µM
EC50 (Plasmodium falciparum [5]): 0.285 µM
EC50 (Plasmodium falciparum [6]): > 10.1 µM
EC50 (Plasmodium falciparum [7]): 1.16 µM
EC50 (Plasmodium falciparum [8]): 0.595 µM
EC50 (Plasmodium falciparum [9]): 0.367 µM
EC50 [10]: > 39.5 µM
EC50 (Plasmodium falciparum [11]): 0.456 µM
EC50 [12]: > 39.5 µM
EC50 [13]: > 39.5 µM
EC50 (Trypanosoma brucei): > 37.8 µM

CCOC(=O)c1cccc(NC(=O)CC2C(=O)N(c3ccc(F)cc3)C(=O)N2CCC(C)C)c1 (stereo not drawn)
EC50 (Plasmodium falciparum [1]): 0.95 µM
EC50 (Plasmodium falciparum [2]): 0.945 µM
EC50 [3]: > 43.4 µM
EC50 (Leishmania major): > 18.6 µM
EC50 (Toxoplasma gondii): > 23.8 µM
EC50 (Plasmodium falciparum [4]): > 11.1 µM
EC50 (Plasmodium falciparum [5]): 0.593 µM
EC50 (Plasmodium falciparum [6]): 1.06 µM
EC50 (Plasmodium falciparum [7]): 1.07 µM
EC50 (Plasmodium falciparum [8]): > 11.1 µM
EC50 (Plasmodium falciparum [9]): 1.16 µM
EC50 [10]: > 43.4 µM
EC50 (Plasmodium falciparum [11]): 0.635 µM
EC50 [12]: > 43.4 µM
EC50 [13]: > 43.4 µM
EC50 (Trypanosoma brucei): 11.8 µM

CCOc1cc(C2CC(=O)NC3=C2C(=O)CC(c2cc(OC)ccc2OC)C3)ccc1O (stereo not drawn)
EC50 (Plasmodium falciparum [1]): 1.14 µM
EC50 (Plasmodium falciparum [2]): 1.05 µM
EC50 [3]: > 40.9 µM
EC50 (Leishmania major): > 17.5 µM
EC50 (Toxoplasma gondii): > 22.4 µM
EC50 (Plasmodium falciparum [4]): 1.09 µM
EC50 (Plasmodium falciparum [5]): 1.07 µM
EC50 (Plasmodium falciparum [6]): 1.13 µM
EC50 (Plasmodium falciparum [7]): 1.66 µM
EC50 (Plasmodium falciparum [8]): 1.98 µM
EC50 (Plasmodium falciparum [9]): 1.28 µM
EC50 [10]: > 40.9 µM
EC50 (Plasmodium falciparum [11]): 1.38 µM
EC50 [12]: > 40.9 µM
EC50 [13]: > 40.9 µM
EC50 (Trypanosoma brucei): > 39.2 µM

CC[n+]1c(/C=C/c2ccc(N(C)C)cc2)ccc2cc(OC)ccc21
EC50 (Plasmodium falciparum [1]): 0.372 µM
EC50 (Plasmodium falciparum [2]): 0.247 µM
EC50 [3]: 0.529 µM
EC50 (Leishmania major): 0.0005 µM
EC50 (Toxoplasma gondii): > 12.7 µM
EC50 (Plasmodium falciparum [4]): 0.471 µM
EC50 (Plasmodium falciparum [5]): 1.69 µM
EC50 (Plasmodium falciparum [6]): 0.702 µM
EC50 (Plasmodium falciparum [7]): 0.43 µM
EC50 (Plasmodium falciparum [8]): 0.0922 µM
EC50 (Plasmodium falciparum [9]): 0.707 µM
EC50 [10]: > 23.2 µM
EC50 (Plasmodium falciparum [11]): 0.174 µM
EC50 [12]: 2.99 µM
EC50 [13]: > 23.2 µM
EC50 (Trypanosoma brucei): 0.343 µM

CCOC(=O)C1=C(C)N=c2s/c(=C\c3cc(Cl)ccc3O)c(=O)n2C1c1ccc(N(C)C)cc1 (stereo not drawn)
EC50 (Plasmodium falciparum [1]): > 4.68 µM
EC50 (Plasmodium falciparum [2]): > 4.68 µM
EC50 [3]: > 18.2 µM
EC50 (Leishmania major): > 7.8 µM
EC50 (Toxoplasma gondii): > 9.98 µM
EC50 (Plasmodium falciparum [4]): 0.446 µM
EC50 (Plasmodium falciparum [5]): > 15 µM
EC50 (Plasmodium falciparum [6]): 2.69 µM
EC50 (Plasmodium falciparum [7]): 0.235 µM
EC50 (Plasmodium falciparum [8]): > 4.68 µM
EC50 (Plasmodium falciparum [9]): 1 µM
EC50 [10]: > 18.2 µM
EC50 (Plasmodium falciparum [11]): 1.82 µM
EC50 [12]: > 18.2 µM
EC50 [13]: > 18.2 µM
EC50 (Trypanosoma brucei): 6.2 µM

CCCCCCCn1ccc(=N)cc1
EC50 (Plasmodium falciparum [1]): 3.84 µM
EC50 (Plasmodium falciparum [2]): 2.19 µM
EC50 [3]: 10.8 µM
EC50 (Leishmania major): > 22 µM
EC50 (Toxoplasma gondii): > 28.2 µM
EC50 (Plasmodium falciparum [4]): 2.31 µM
EC50 (Plasmodium falciparum [5]): 3.1 µM
EC50 (Plasmodium falciparum [6]): 4.17 µM
EC50 (Plasmodium falciparum [7]): 10.3 µM
EC50 (Plasmodium falciparum [8]): > 13.2 µM
EC50 (Plasmodium falciparum [9]): 2.52 µM
EC50 [10]: > 51.4 µM
EC50 (Plasmodium falciparum [11]): 2.73 µM
EC50 [12]: > 51.4 µM
EC50 [13]: > 51.4 µM
EC50 (Trypanosoma brucei): > 49.3 µM

COc1ccc(C2CC3=NC(C)=C(C(=O)OC(C)C)C(c4ccccc4Cl)C3=C(O)C2)cc1OC (stereo not drawn)
EC50 (Plasmodium falciparum [1]): 0.0455 µM
EC50 (Plasmodium falciparum [2]): 0.087 µM
EC50 [3]: > 41.2 µM
EC50 (Leishmania major): > 17.6 µM
EC50 (Toxoplasma gondii): 14.6 µM
EC50 (Plasmodium falciparum [4]): 0.0538 µM
EC50 (Plasmodium falciparum [5]): 0.0358 µM
EC50 (Plasmodium falciparum [6]): 0.035 µM
EC50 (Plasmodium falciparum [7]): 0.0876 µM
EC50 (Plasmodium falciparum [8]): 0.0406 µM
EC50 (Plasmodium falciparum [9]): 0.0178 µM
EC50 [10]: > 41.2 µM
EC50 (Plasmodium falciparum [11]): 0.0582 µM
EC50 [12]: > 41.2 µM
EC50 [13]: > 41.2 µM
EC50 (Trypanosoma brucei): 6.77 µM

CSc1ccc2ccccc2[n+]1C
EC50 (Plasmodium falciparum [1]): 1.11 µM
EC50 (Plasmodium falciparum [2]): 0.59 µM
EC50 [3]: > 37.1 µM
EC50 (Leishmania major): > 15.9 µM
EC50 (Toxoplasma gondii): > 20.3 µM
EC50 (Plasmodium falciparum [4]): 0.588 µM
EC50 (Plasmodium falciparum [5]): 1.59 µM
EC50 (Plasmodium falciparum [6]): 1.2 µM
EC50 (Plasmodium falciparum [7]): 1.83 µM
EC50 (Plasmodium falciparum [8]): 3.21 µM
EC50 (Plasmodium falciparum [9]): 0.893 µM
EC50 [10]: > 37.1 µM
EC50 (Plasmodium falciparum [11]): 1.53 µM
EC50 [12]: > 37.1 µM
EC50 [13]: > 37.1 µM
EC50 (Trypanosoma brucei): > 35.6 µM

C#CC[n+]1ccn2c(C)ccc2c1CC
EC50 (Plasmodium falciparum [1]): > 12.8 µM
EC50 (Plasmodium falciparum [2]): 1.68 µM
EC50 [3]: 40.7 µM
EC50 (Leishmania major): > 21.3 µM
EC50 (Toxoplasma gondii): > 27.3 µM
EC50 (Plasmodium falciparum [4]): 1.42 µM
EC50 (Plasmodium falciparum [5]): > 15 µM
EC50 (Plasmodium falciparum [6]): 2.53 µM
EC50 (Plasmodium falciparum [7]): > 12.8 µM
EC50 (Plasmodium falciparum [8]): 3.44 µM
EC50 (Plasmodium falciparum [9]): 1.38 µM
EC50 [10]: > 49.8 µM
EC50 (Plasmodium falciparum [11]): 1.54 µM
EC50 [12]: > 49.8 µM
EC50 [13]: > 49.8 µM
EC50 (Trypanosoma brucei): > 47.7 µM

Cc1ccc(NC(=O)c2c(I)cnn2C)cc1[N+](=O)[O-]
EC50 (Plasmodium falciparum [1]): > 11.7 µM
EC50 (Plasmodium falciparum [2]): 0.769 µM
EC50 [3]: > 45.7 µM
EC50 (Leishmania major): > 19.6 µM
EC50 (Toxoplasma gondii): > 25.1 µM
EC50 (Plasmodium falciparum [4]): > 11.7 µM
EC50 (Plasmodium falciparum [5]): 0.705 µM
EC50 (Plasmodium falciparum [6]): > 11.7 µM
EC50 (Plasmodium falciparum [7]): 3.73 µM
EC50 (Plasmodium falciparum [8]): 0.583 µM
EC50 (Plasmodium falciparum [9]): 1.05 µM
EC50 [10]: > 45.7 µM
EC50 (Plasmodium falciparum [11]): 0.822 µM
EC50 [12]: > 45.7 µM
EC50 [13]: > 45.7 µM
EC50 (Trypanosoma brucei): > 43.9 µM

Cc1ccc(C2(c3ccc(C)cc3)CC2C(=O)Nc2ccc([N+](=O)[O-])cc2O)cc1 (stereo not drawn)
EC50 (Plasmodium falciparum [1]): 1.6 µM
EC50 (Plasmodium falciparum [2]): 1.01 µM
EC50 [3]: 10.6 µM
EC50 (Leishmania major): > 16.5 µM
EC50 (Toxoplasma gondii): > 21.1 µM
EC50 (Plasmodium falciparum [4]): 0.741 µM
EC50 (Plasmodium falciparum [5]): 0.658 µM
EC50 (Plasmodium falciparum [6]): 1.83 µM
EC50 (Plasmodium falciparum [7]): 1.26 µM
EC50 (Plasmodium falciparum [8]): 1.83 µM
EC50 (Plasmodium falciparum [9]): 0.582 µM
EC50 [10]: 11.4 µM
EC50 (Plasmodium falciparum [11]): 2.09 µM
EC50 [12]: 10.7 µM
EC50 [13]: 11 µM
EC50 (Trypanosoma brucei): 4.78 µM
